Among the data in ChEMBL document CHEMBL1687821, “In vivo and in vitro efficacy of chloroquine against Plasmodium malariae and P. ovale in Papua, Indonesia” (Antimicrob Agents Chemother, 2011) are IC50 and Ratio values, retold here.

Molecules are shown by their SMILES.

The subject of assay [1] is Plasmodium malariae. The assay can be described thus: Antimalarial activity against Plasmodium malariae trophozoite stage infected in red blood cells in presence of AB+ human serum by drug susceptibility assay. The format is functional, organism-based. The procedure, abridged:
(§1)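 Field isolates from venous blood, leukocytes removed on CF11 column. Modified WHO schizont-maturation microtest at 2% hematocrit in McCoy's 5A with 20% AB+ serum, 11 twofold dilutions (chloroquine top 5,910 nM). Candle jar, 37.5°C, 15–56 h, stopped at >40% schizonts in the drug-free control. Schizonts (≥5 chromatin dots) per 200 asexual parasites, normalized to control. IC50 from inhibitory sigmoid Emax fit. Isolates grouped by predominant stage at start.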

The test system of assay [2] is Plasmodium malariae. Briefly: Antimalarial activity against Plasmodium malariae ring stage infected in red blood cells in presence of AB+ human serum by drug susceptibility assay. The format is functional, organism-based. The procedure, abridged:
as §1

In assay [3] the test system is Plasmodium ovale. Briefly: Antimalarial activity against Plasmodium ovale ring stage infected in red blood cells in presence of AB+ human serum by drug susceptibility assay. The class given is functional. Summed up:
as §1

For assay [4], the system named is Plasmodium ovale. Briefly: Antimalarial activity against Plasmodium ovale trophozoite stage infected in red blood cells in presence of AB+ human serum by drug susceptibility assay. The format is functional. The procedure, abridged:
as §1

The test system of assay [5] is Plasmodium ovale. Briefly: Antimalarial activity against Plasmodium ovale in patients assessed as parasite reduction ratio at 25 mg/kg, po after 48 hrs. The format is functional. The procedure, abridged:
(§2)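 Oral chloroquine tablets (150 mg base each) at 25 mg/kg over 3 days, all doses supervised; dose repeated once if vomited within 60 min. Parasitemia counted on Giemsa-stained thick films as parasites per 200 WBCs by an expert microscopist. Reduction ratio taken at 48 h.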

Assay [6] deals with Plasmodium malariae. Briefly: Antimalarial activity against Plasmodium malariae in patients assessed as parasite reduction ratio at 25 mg/kg, po after 48 hrs. The format is functional. Summed up:
as §2

On to `CCN(CC)Cc1cc(Nc2ccnc3cc(Cl)ccc23)ccc1O`, for which the results for the concentration for half-maximal inhibition (IC50) with Plasmodium malariae [1], with Plasmodium malariae [2] and in the assay on Plasmodium ovale [3] were 19.1 nM, 21.7 nM and 4.3 nM, respectively.
For `C[C@H]1[C@H](OC(=O)CCC(=O)O)O[C@@H]2O[C@@]3(C)CC[C@H]4[C@H](C)CC[C@@H]1[C@@]24OO3` [ARTESUNATE], the 50% inhibitory concentration (IC50) in the assay with Plasmodium ovale [4] is 1.28 nM; in the assay on Plasmodium malariae [1] it was 2.84 nM; in the assay with Plasmodium malariae [2], 1.77 nM; in the assay on Plasmodium ovale [3] it was 1.16 nM.
As to `CCN(CC)CCCC(C)Nc1ccnc2cc(Cl)ccc12` (stereo not drawn) [CHLOROQUINE], the values for the Ratio in the assay on Plasmodium ovale [5] and with Plasmodium malariae [6] were 150 and 86, respectively. For the same compound, the half-maximal inhibitory concentration (IC50) turned out to be 23.2 nM in the assay with Plasmodium ovale [4], 128 nM in the assay with Plasmodium malariae [1], 14 nM with Plasmodium malariae [2] and 7.8 nM in the assay with Plasmodium ovale [3].
`OC(c1cc(C(F)(F)F)nc2c(C(F)(F)F)cccc12)C1CCCCN1` (stereo not drawn) [MEFLOQUINE]: the half-maximal inhibitory concentration (IC50) in the assay on Plasmodium malariae [1] was determined as 46.9 nM; in the assay on Plasmodium malariae [2], 36.8 nM; with Plasmodium ovale [3] it was 23.8 nM.
Regarding `Clc1ccc2c(N3CCN(CCCN4CCN(c5ccnc6cc(Cl)ccc56)CC4)CC3)ccnc2c1` [PIPERAQUINE], the IC50 in the assay on Plasmodium ovale [4] came to 7.57 nM; in the assay with Plasmodium malariae [1], 38.4 nM; in the assay on Plasmodium malariae [2], 29 nM; in the assay on Plasmodium ovale [3] it was 10.2 nM.
Regarding `COc1ccc2nc3cc(Cl)ccc3c(Nc3cc(CN4CCCC4)c(O)c(CN4CCCC4)c3)c2n1` [PYRONARIDINE], the IC50 is 7.8 nM in the assay on Plasmodium malariae [1], 4.1 nM in the assay on Plasmodium malariae [2] and 0.72 nM in the assay with Plasmodium ovale [3].

For orientation: IC50 means the concentration that inhibits the measured activity by half.
